Screening data deposited in PubChem BioAssay by several laboratories.
MMP13 inh – human MMP13 inhibitors, primary screen, biochemical, FRET peptide cleavage; inhibition, % at 4 µM; actives 0.07% (n = 65,000); AID 570, 2006; MMP-13 fTHP FRET cleavage, Mca fluorescence; Collagenase 3 (Homo sapiens), P45452;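 active means inhibition above the mean of compound-free control plate wells plus 3 SD, cut at about 14% in these data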;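 further: 0% = DMSO wells and 100% = wells with reference MMP-13 inhibitor after basal subtraction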
AP ELISA ortho – alternative complement pathway inhibitors, primary screen, biochemical, ELISA, human serum, orthogonally pooled compounds; LPS-coated ELISA, C3 deposition; tested in compound mixtures; inhibition, % at 5 µM; actives 0.08% (n = 62,000); AID 1235, 2008;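 active means inhibition above 30% in each of the two pooled mixtures holding the compound, so the lower value exceeds 30%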;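 further: 0% = serum in Mg-EGTA without compound and 100% = EDTA serum blank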
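Assay system: human serum alternative complement pathway, C3 deposition on LPS-coated wells; Dosing: 5 µM per compound in ten-compound mixtures; Detection: Anti-C3 ELISA, OD 450 nm; Buffer or medium: Mg2+-EGTA GVB++ buffer containing human serum at 1:15 dilution; Timing: 1 h at 37 °C; Replication: two different pools per compound.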
DAT uptake mod – changed hDAT dopamine uptake under cocaine IC80, either direction, primary screen, cocaine antagonist project, cell-based, LLC-PK1 hDAT, [14C]-dopamine uptake, MLSMR. Sodium-dependent dopamine transporter (Homo sapiens), Q01959. LLC-PK1 hDAT cells, [14C]-dopamine uptake with cocaine IC80; actives deviate in either direction. B-score at 10 µM. actives 1.3% (n = 110,000). AID 449768, 2010;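 active means Z score or B-score, a plate-position-corrected score, falls beyond the plate's 99.7% confidence bounds, in either direction; inactive means both scores lie inside the 99.7% bounds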;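 further: scored against the spread of the other compound wells on the same plate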
Candida biofilm – clotrimazole potentiators killing Candida biofilms, primary screen, with clotrimazole, Alamar Blue; C. albicans biofilm + clotrimazole; inhibition, % at 6 µM; actives 0.14% (n = 85,000);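 active means inhibition above 20%; inactive means inhibition below 20%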;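 further: preformed 24 hr biofilms exposed to compound for 48 hr; 0% = biofilm without compound and 100% = blank killed by clotrimazole plus chlorhexidine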
D1 mod – D1 CRE-luciferase signal change, two-sided – cell-based, HEK293 D1, dopamine EC30, D1 allosteric modulator project, primary screen | D(1A) dopamine receptor (Homo sapiens), P21728 | dopamine EC30 potentiation; actives deviate in either direction | B-score at 10 µM | actives 5.9% (n = 58,000) | AID 641, 2007;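 active means luminescence count or its row- and column-corrected plate score outside the 99.7% band of the plate's sample wells, on either side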
Target sequence (P21728 whole entry, looked up): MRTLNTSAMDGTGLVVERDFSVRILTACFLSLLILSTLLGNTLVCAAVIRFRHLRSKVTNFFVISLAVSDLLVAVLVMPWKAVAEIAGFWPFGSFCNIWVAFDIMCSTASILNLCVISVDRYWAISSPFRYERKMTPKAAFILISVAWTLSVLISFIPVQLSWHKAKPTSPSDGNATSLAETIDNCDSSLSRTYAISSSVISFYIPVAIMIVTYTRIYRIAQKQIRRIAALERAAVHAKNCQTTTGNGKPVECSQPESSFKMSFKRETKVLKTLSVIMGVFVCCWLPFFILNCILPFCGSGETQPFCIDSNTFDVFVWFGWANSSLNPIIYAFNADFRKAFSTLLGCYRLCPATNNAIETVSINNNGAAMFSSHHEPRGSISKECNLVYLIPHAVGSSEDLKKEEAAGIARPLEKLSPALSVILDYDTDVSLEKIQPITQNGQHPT
D1 mod confirm – D1 receptor positive allosteric modulators, retest, confirmation, cell-based, HEK293 D1, CRE-luciferase, duplicate | luminescence at 10 µM | shares compounds with D1 mod | actives 88% (n = 2,200) | dopamine EC30 potentiation; stronger effect = higher value;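 active means luminescence in either of two replicates above the same-plate mean plus 3 SD of the low-dose dopamine control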
D1 no dopamine – D1 receptor agonism without dopamine, confirmation, mechanism study for D1 allosteric modulator project, cell-based, HEK293 D1, CRE-luciferase, secondary assay 1; shares compounds with D1 mod; luminescence, no dopamine; stronger effect = higher value; luminescence at 10 µM; actives 0.8% (n = 1,900); AID 646, 2007; in the data active means luminescence above about 3900
Isoprot counter – alters isoproterenol CRE-luciferase response in HEK293 cells; luminescence at 10 µM; AID 647; HEK293 D1 CRE-luciferase, isoproterenol EC30 counter-screen; stronger effect = higher value; shares compounds with D1 mod; actives 63% (n = 2,200);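 active means luminescence in either replicate above plate mean of wells with a partly effective reference agonist dose plus 3 SD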;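 further: isoproterenol raises cAMP through native beta-adrenoceptor Gs so signal bypasses D1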
Active calls of the source: *; nt = no result given. This is one part of a sample in which hits are shown more often than they occur.

SMILES | MMP13 inh | AP ELISA ortho | DAT uptake mod | Candida biofilm | D1 mod | D1 mod confirm | D1 no dopamine | Isoprot counter
O=C(c1ccccc1)N1CCN2C(=O)c3ccccc3C12c1ccc(Cl)cc1 (stereo unspecified) | nt | nt | 0.157 | 6.2 | nt | nt | nt | nt
COc1ccc(-c2csc(N3CCN(C(=O)c4ccccc4)CC3)n2)cc1 | nt | nt | -0.656 | 9.9 | nt | nt | nt | nt
CCCCc1nc2n[nH]c(N)c2c2c1CCC2 | 6.3 | -0.4 | 0.0966 | 6.9 | 7.93* | 22688* | 1740 | 6660*
COc1ccc(CCNC(=O)COc2ccc(S(=O)(=O)NC(C)C)cc2Cl)cc1OC | nt | nt | 0.363 | nt | nt | nt | nt | nt
CCNC(=S)NNC(=O)c1cc(-c2cc(C)ccc2C)nc2ccccc12 | nt | nt | 0.606 | nt | nt | nt | nt | nt
CCOC(=O)C1=C(C)NC(=O)NC1c1cn(-c2ccccc2)nc1-c1cccs1 (stereo unspecified) | 5.5 | 6.5 | 1.53 | 3.0 | 2.75* | 10976* | 1540 | 3608*
Cc1cc(=O)oc(C)c1C(=O)NCC(C)C | -0.2 | nt | -0.145 | 4.7 | nt | nt | nt | nt
COc1ccccc1-c1nc(C#N)c(NCc2ccc(F)cc2)o1 | -219.9 | 8.0 | 0.0032 | -2.2 | -0.067 | nt | nt | nt
CC1CCCCN1C(=O)CSc1nc(C2CC2)nc2c1cnn2-c1ccccc1 (stereo unspecified) | -0.8 | 7.9 | -0.269 | nt | 4.01* | 7396* | 1340 | 2820
O=C(CCNS(=O)(=O)c1ccc2c(c1)CCC(=O)N2)NCc1ccc2c(c1)OCO2 | 1.5 | 9.8 | -1.63 | 2.2 | 2.86* | 6928* | 1720 | 2668
CCOc1c(Cl)cc(CNCC(C)C)cc1Cl | nt | nt | 1.53 | 6.7 | nt | nt | nt | nt
Cn1c(=O)n(C)c2cc(S(=O)(=O)N3CCOCC3)ccc21 | 0.7 | 1.9 | -1.18 | 6.1 | 0.776 | nt | nt | nt
CN1CCN(c2oc(-c3ccco3)nc2S(=O)(=O)c2ccccc2)CC1 | 0.8 | 6.7 | -0.249 | 2.7 | -1.72 | nt | nt | nt
O=c1oc2ccccc2c2c1ncn2-c1ccccc1 | -0.5 | 8.3 | -1.28 | nt | 3.63* | 9304* | 1488 | 3532*
CC(C)C[C@H](NC(=O)c1nc[nH]c1C(=O)N1CCN(C(=O)OC(C)(C)C)CC1)C(=O)OCc1ccccc1 | nt | nt | 0.0264 | nt | nt | nt | nt | nt
COc1ccc(C)cc1NC(=O)C(=O)NCc1ccncc1 | nt | nt | 0.302 | nt | nt | nt | nt | nt
C=CCNC(=O)CC(=O)N/N=C/c1ccc(C(=O)OC)cc1 | nt | nt | -0.514 | nt | nt | nt | nt | nt
C=CCOC(=O)C1=C[C@H](c2coc3ccccc3c2=O)[C@@H](CCCO)[C@H](OCC)O1 | nt | nt | 0.105 | nt | nt | nt | nt | nt
COc1cccc(C2C=C(c3ccc(OC)cc3OC)Nc3nnnn32)c1 (stereo unspecified) | -24.6 | 11.1 | 0.825 | 10.3 | 0.116 | nt | nt | nt
COc1cccc(-c2nc(CSCC(=O)N3CCc4ccccc43)c(C)o2)c1 | 3.2 | -9.2 | -0.0414 | 3.3 | 0.811 | nt | nt | nt
CCSc1nc2c([nH]c3ccccc32)c(=O)n1C | 4.0 | 3.9 | -1.2 | 0.4 | 3.3 | nt | nt | nt
Cc1cc(F)ccc1S(=O)(=O)Nc1c(C)n(C)n(-c2ccccc2)c1=O | 3.3 | 27.7 | 0.892 | 3.2 | 4.98* | 5280 | 1740 | 2536
Cn1c(O)c(C=NCC2CCNCC2)c(=O)n(C)c1=O | nt | nt | 0.0388 | 3.8 | nt | nt | nt | nt
C=CCC(NC(C)c1ccccc1)c1ccco1 (stereo unspecified) | nt | nt | 0.668 | -4.0 | nt | nt | nt | nt
COC(=O)c1[nH]c2cccc(Cl)c2c1NC(=O)CN(C)C1CCCCC1 | -0.2 | 2.7 | 0.108 | 5.4 | 11.1* | 16352* | 1684 | 3040*
SMILES | MMP13 inh | AP ELISA ortho | DAT uptake mod | Candida biofilm | D1 mod | D1 mod confirm | D1 no dopamine | Isoprot counter
CCCNc1nc2c(c(=O)[nH]c(=O)n2C)n1CCC(C)C | 6.8 | 24.9 | 0.315 | -4.2 | 7.52* | 12920* | 1500 | 4388*
COC(=O)c1cc(=O)n(Cc2ccco2)c(=Nc2ccc(F)c(Cl)c2)s1 | 4.1 | 14.7 | -0.732 | 7.5 | 7.38* | 8744* | 1432 | 2840
Cn1nnnc1Sc1ncnc2scc(-c3ccc(F)cc3)c12 | -3.3 | 20.1 | nt | nt | 11.9* | 4984 | 1648 | 2320
COc1ccc(C(=O)Nc2n[nH]c(-c3ccncc3)n2)cc1 | nt | nt | -1.09 | nt | nt | nt | nt | nt
Cc1cc(N2CCN(S(=O)(=O)c3ccc4c(c3)OCCO4)CC2)n2ncnc2n1 | 0.9 | 12.1 | 0.461 | 10.9 | 4.11* | 6428* | 1504 | 2812
CCOC(=O)c1[nH]c2ccccc2c1NC(=O)c1nonc1C | 1.9 | -7.1 | -1.42 | 1.8 | 5.8* | 11368* | 1672 | 3528*
O=C(Cc1cccs1)Nc1ccccc1NC(=O)Cc1cccs1 | 0.7 | 13.8 | -0.211 | 6.8 | 4.9* | 5744 | 1712 | 2956
COc1ccc(Cc2nnc(NC(=O)c3c(-c4ccccc4)noc3C)s2)cc1 | 0.3 | 1.5 | 2.01 | 8.1 | 3.32* | 6196* | 1588 | 2584
CC1CCc2sc3ncnc(N4CCOCC4)c3c2C1 (stereo unspecified) | 3.4 | 4.8 | -0.894 | 8.4 | 19.1* | 14216* | 1432 | 4860*
N#Cc1c(-c2ccccc2)nc(N2CCCCCC2)[nH]c1=O | -1.3 | 2.4 | -0.0769 | 6.2 | 12.5* | 26112* | 1656 | 3736*
CNc1nc(C)nc(-n2nc(C)cc2C)n1 | 3.0 | 12.3 | -0.781 | 10.6 | 0.899 | nt | nt | nt
CCC(=O)N1CCc2cc(S(=O)(=O)NCCC(=O)NC3CCCc4ccccc43)ccc21 (stereo unspecified) | 0.1 | 11.2 | 0.0258 | 1.9 | 3.82* | 8544* | 1768 | 2752
CCCCN(C)C(=O)c1cn(CC)c2ccc(S(=O)(=O)N(C)C)cc2c1=O | -0.3 | 10.3 | -0.484 | 8.9 | 3.01* | 5816 | 1512 | 2356
O=c1c2cn[nH]c2nc(SCc2ccc3c(c2)OCCO3)n1-c1ccccc1 | 3.3 | -1.4 | -0.0379 | 6.7 | 7.9* | 11032* | 1768 | 4760*
COc1ccc(-c2cc(C(=O)NCc3ccccc3)no2)cc1OC | -1.7 | 14.7 | -1.12 | nt | 4.62* | 10196* | nt | 3320*
CC(C)OCCCN1C=C2C(=O)C(C)(OC(=O)CCc3ccccc3)C(=O)C=C2C=C1c1ccc(C#N)cc1 (stereo unspecified) | nt | nt | 0.487 | nt | nt | nt | nt | nt
CCCCNC(=O)c1onc(CSc2ccc(F)c(F)c2)c1C(=O)O | nt | nt | -0.252 | nt | nt | nt | nt | nt
